# Assay results from ChEMBL document CHEMBL1125166, “Kinetic and equilibrium binding studies of amsacrine-4-carboxamides: a class of asymmetrical DNA-intercalating agents which bind by threading through the DNA helix” (J Med Chem, 1990).
# Values joined by “and” are separate entries in the source; they are usually repeats but may differ in a detail not shown here. Identical values can stand only once.
# Tests used:
# [1] = system: Nucleic Acid; assay: Free drug extinction coefficient in 0.1 SHE buffer at the concentration of 50 uM; 9.4 x 10 e-3 epcilonfor equilibrium binding to calf thymus DNA; settings: Bos taurus
# [2] = system: Nucleic Acid; assay: (§1) Fraction of the observed equilibrium absorbance change accounted in the kinetic analysis.; format: nucleic-acid assay
# How it was run: (§2)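 SDS-induced dissociation by stopped flow. Drug–calf thymus DNA complex (400 μM base pairs, 20 μM drug, 0.1 SHE) mixed 1:1 with 20 mM SDS (monomer) at 20 °C. Finals: 200 μM DNA, 10 μM drug, 10 mM SDS; D/P also 0.2. Absorbance followed at the visible maximum. Time constants and % amplitudes obtained from exponential fitting. Fraction = resolved amplitude over equilibrium absorbance change on SDS addition.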
# [3] = system: Nucleic Acid; assay: Association constant for binding to poly(dG-dC) DNA in 0.01 SHE buffer, measured by ethidium displacement method; format: nucleic-acid assay
# How it was run: (§3)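 Ethidium displacement in 0.01 SHE buffer with poly(dA-dT) or poly(dG-dC). Association constants corrected for quenching.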
# [4] = system: Nucleic Acid; assay: (§4) Time constant describing the dissociation profile of calf thymus DNA-drug complexes in 0.1 SHE buffer at 20 degree C; format: nucleic-acid assay
# How it was run: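 Stopped-flow absorbance at 20 °C, read at the visible absorption maxima. The complex was 400 μM sonicated calf thymus DNA (nucleotide pairs) with 20 μM drug in 0.1 SHE, mixed with an equal volume of 20 mM SDS (monomer) in the same buffer. Final: 200 μM DNA bp, 10 μM drug, 10 mM SDS (1 drug : 20 bp). Exponential decay time constants were resolved.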
# [5] = system: Nucleic Acid; assay: Association constant for binding to poly(dA-dT) DNA in 0.01 SHE buffer, measured by ethidium displacement method; format: nucleic-acid assay
# How it was run: as §3
# [6] = system: Nucleic Acid; assay: Free drug λmax in 0.1 SHE buffer at the concentration of 50 uM for equilibrium binding to calf thymus DNA
# [7] = system: Nucleic Acid; assay: Time constant describing the association profile of calf thymus DNA-drug complexes in 0.1 SHE buffer at 20 degree C after 2 min; format: nucleic-acid assay
# How it was run: (§5)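 Stopped-flow association to sonicated calf thymus DNA (~10^6 MW) in 0.1 SHE at 20 °C. Final DNA 200 μM base pairs and final drug 10 μM (ratio 0.05); D/P also varied to 0.10 and 0.20. Absorbance followed at the drug's visible maximum. Traces deconvoluted into exponentials by curve stripping; at least six runs analysed separately and averaged. Amplitudes given as % of summed amplitudes.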
# [8] = system: Nucleic Acid; assay: Percentage of the sum of the amplitudes in the kinetic experiment.; format: nucleic-acid assay; settings: Bos taurus
# [9] = system: Nucleic Acid; assay: Time constant describing the association profile of calf thymus DNA-drug complexes in 0.1 SHE buffer at 20 degree C after 3 min; format: nucleic-acid assay
# How it was run: as §5
# [10] = system: Nucleic Acid; assay: Time constant describing the association profile of calf thymus DNA-drug complexes in 0.1 SHE buffer at 20 degree C after 1 min; format: nucleic-acid assay
# How it was run: as §5
# [11] = system: Nucleic Acid; assay: Association constant for binding to poly(dA-dT) DNA in 0.01 SHE buffer, measured by ethidium displacement method for equilibrium binding to calf thymus DNA; format: nucleic-acid assay
# [12] = system: Nucleic Acid; assay: Percentage of the sum of the amplitudes evaluated in the kinetic experiment; format: nucleic-acid assay; settings: Bos taurus
# [13] = Fraction of the observed equilibrium absorbance change accounted in the kinetic analysis
# How it was run: as §2
# [14] = system: Nucleic Acid; assay: Association constant for binding to poly(dG-dC) DNA in 0.01 SHE buffer, measured by ethidium displacement method for equilibrium binding to calf thymus DNA; format: nucleic-acid assay
# [15] = system: Nucleic Acid; assay: as §4; format: nucleic-acid assay; remark: listed apart in the source
# How it was run: as §2
# [16] = system: Nucleic Acid; assay: Time constant describing the dissociation profile was studied for binding of compound to a poly(dA-dT) DNA; format: nucleic-acid assay
# [17] = system: Nucleic Acid; assay: Time constant describing the dissociation profile was studied for binding of compound to a poly(dG-dC) DNA; format: nucleic-acid assay
# [18] = system: Nucleic Acid; assay: (§6) Fraction of the observed equilibrium absorbance change accounted in the kinetic analysis on rates with DNA-ligand ratio.; format: nucleic-acid assay; settings: Bos taurus
# [19] = system: Nucleic Acid; assay: as §6; format: functional; settings: Bos taurus
# [20] = system: Nucleic Acid; assay: Time constant describing the dissociation profile was studied for binding of compound to a (dA-dT)DNA; format: nucleic-acid assay
# [21] = system: Nucleic Acid; assay: Percentage of the sum of the amplitudes evaluated in the kinetic experiment for binding of compound to a CT-DNA; format: nucleic-acid assay; settings: Bos taurus
# How it was run: as §2
# [22] = system: Nucleic Acid; assay: as §1; format: functional; settings: Bos taurus
# How it was run: as §2
# [23] = system: Nucleic Acid; assay: Time constant describing the association profile was studied for binding of compound to a poly(dA-dT) DNA; format: nucleic-acid assay
# [24] = system: Nucleic Acid; assay: Percentage of the sum of the amplitudes evaluated in the kinetic experiment for binding of compound to a (dI-dC)DNA; format: functional; settings: Bos taurus
# [25] = system: Nucleic Acid; assay: Time constant describing the association profile was studied for variation on rates with DNA-ligand ratio.; format: nucleic-acid assay
# How it was run: as §5
# [26] = system: Nucleic Acid; assay: (§7) Fraction of the observed equilibrium absorbance change accounted in the kinetic analysis off rates with DNA-ligand ratio.; format: functional; settings: Bos taurus
# How it was run: as §2
# [27] = system: Nucleic Acid; assay: as §7; format: nucleic-acid assay; settings: Bos taurus
# How it was run: as §2
# [28] = system: Nucleic Acid; assay: Percentage of the sum of the amplitudes evaluated in the kinetic experiment for binding of compound to a calf thymus DNA; settings: Bos taurus
# [29] = system: Nucleic Acid; assay: Fraction of the observed equilibrium absorbance change accounted in the kinetic analysis or binding of compound to a (dA-dT)-DNA; format: functional; settings: Bos taurus
# [30] = system: Nucleic Acid; assay: Fraction of the observed equilibrium absorbance change accounted in the kinetic analysis or binding of compound to a (dG-dC)-DNA; format: nucleic-acid assay; settings: Bos taurus
# [31] = system: Nucleic Acid; assay: Fraction of the observed equilibrium absorbance change accounted in the kinetic analysis or binding of compound to a CT-DNA; format: functional; settings: Bos taurus
# How it was run: as §2
# [32] = system: Nucleic Acid; assay: Time constant describing the association profile was studied for binding of compound to a (dA-dT)DNA; format: nucleic-acid assay
# [33] = system: Nucleic Acid; assay: Percentage of the sum of the amplitudes evaluated in the kinetic experiment on rates with DNA-ligand ratio.; format: functional; settings: Bos taurus
# How it was run: as §5
# [34] = system: Nucleic Acid; assay: Time constant describing the dissociation profile of calf thymus DNA-drug complexes in 0.1 SHE buffer at 20 degree C.; format: nucleic-acid assay
# How it was run: as §2
# [35] = system: Nucleic Acid; assay: Percentage of the sum of the amplitudes evaluated in the kinetic experiment.; format: functional; settings: Bos taurus
# How it was run: as §2
ε (×10^-3) [1],Activity ([2]; Bos taurus),k0 [3],k0 [5],λmax (nm) [6],Time constant [7],Time constant [9],Time constant [10],SMILES,further results
12.1,48,260000 M⁻¹,290000 M⁻¹,434,–,–,–,COc1cc(NS(C)(=O)=O)ccc1Nc1c2ccccc2nc2ccccc12,Time constant [4]: 2 ms and 6 ms
11.6,79 and 92,3.98e+06 M⁻¹,2.34e+06 M⁻¹,441,15 ms,66 ms,3 ms,COc1cc(NS(C)(=O)=O)ccc1Nc1c2ccccc2nc2c(C(=O)NCCCN(C)C)cccc12,Relative amplitude [8]: 31% and 39% and 55%
10.1,–,–,–,399,–,–,–,Nc1c2ccccc2nc2ccccc12,k0 [11]: 1.2e+06 M⁻¹; Relative amplitude [12]: 15% and 12%; Activity [13]: 50; k0 [14]: 1.4e+06 M⁻¹; T1 [15]: 3 ms; T2 [15]: 15 ms
12.9,62,6.6e+07 M⁻¹,2.45e+07 M⁻¹,442,24 ms,110 ms,5 ms,COc1cc(NS(C)(=O)=O)ccc1Nc1c2ccccc2nc2c(C(=O)NCCN(C)C)cccc12,Time constant [16]: 38 ms; Time constant [17]: 1640 ms and 3500 ms; Activity [18]: 62 and 60; Activity [19]: 72; Time constant [20]: 7 ms; Relative amplitude [21]: 41%; Activity [22]: 97; Time constant [23]: 16 ms; Relative amplitude [24]: 78%; Time constant [25]: 5 ms; Activity [26]: 97; Activity [27]: 95; Relative amplitude [28]: 64%; Activity [29]: 25 and 70; Activity [30]: 76 and 99; Activity [31]: 62 and 97; Time constant [32]: 3 ms
12.3,–,6.61e+07 M⁻¹,2.82e+07 M⁻¹,440,25 ms,93 ms,5 ms,COc1cc(NS(C)(=O)=O)ccc1Nc1c2ccccc2nc2c(C(=O)NCC(=O)NCCNCCO)cccc12,Activity [18]: 74; Activity [2]: 66; Activity [19]: 66 and 65; Activity [22]: 100; Relative amplitude [33]: 33% (2×) and 48% and 37%
11.6,54 and 79,1.51e+06 M⁻¹,350000 M⁻¹,438,7 ms,–,2 ms,CNC(=O)c1cccc2c(Nc3ccc(NS(C)(=O)=O)cc3OC)c3ccccc3nc12,Relative amplitude [8]: 52% [middle of 4 runs]; Time constant [34]: 11 ms and 29 ms
9.4,–,–,–,407,–,–,–,CN(C)CCNC(=O)c1cccc2c(N)c3ccccc3nc12,T2 [7]: 19 ms; k0 [11]: 2.24e+07 M⁻¹; k0 [14]: 5e+07 M⁻¹; T1 [15]: 6 ms; T2 [15]: 28 ms; T3 [15]: 86 ms; T4 [15]: 428 ms; T1 [10]: 4 ms
10.9,85 and 72,8.12e+06 M⁻¹,950000 M⁻¹,439,32 ms,95 ms,4 ms,COc1cc(NS(C)(=O)=O)ccc1Nc1c2ccccc2nc2c(C(=O)NCCCO)cccc12,Relative amplitude [35]: 25% and 35%; Time constant [34]: 58 ms and 157 ms
10.4,90 and 80,2.4e+06 M⁻¹,890000 M⁻¹,441,31 ms,100 ms,4 ms,COc1cc(NS(C)(=O)=O)ccc1Nc1c2ccccc2nc2c(C(=O)NCCO)cccc12,Time constant [34]: 81 ms and 208 ms
11.6,69,4.9e+07 M⁻¹,2.19e+07 M⁻¹,441,18 ms,66 ms,3 ms,COc1cc(NS(C)(=O)=O)ccc1Nc1c2ccccc2nc2c(C(=O)NCCNCCO)cccc12,Activity [18]: 69 and 60; Activity [19]: 68; Activity [22]: 100
10.4,77 and 88,3.71e+07 M⁻¹,2.51e+06 M⁻¹,425,40 ms,110 ms,8 ms,COc1cc(NS(C)(=O)=O)ccc1Nc1c2ccccc2nc2c(C(=O)NCC(O)CO)cccc12 (configuration not stated),–
